# Screening data: PubChem BioAssay, several laboratories
# Compounds with a hit are over-represented: about 4.9% of the library has one in this group of screens.
# PHOSPHO1 inh: PubChem AID 1565; actives 1.1% (n = 290,000); recombinant PHOSPHO1, absorbance phosphatase assay; inhibition, % at 13.3 µM; in the data active means inhibition above about 60%
# CHT inh: inhibitors of human choline transporter CHT. High affinity choline transporter 1 (Homo sapiens), Q9GZV3. CHT-expressing cells, membrane potential dye, choline response; active compounds read low. B-score at 10 µM. actives 0.86% (n = 310,000). AID 488975, 2010;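 active means B-score over 3 SD under the library average, and starting fluorescence ratio not unusually high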;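 further: choline stimulus applied at its EC90 after an EC20 pre-addition; B-score computed on integrated fluorescence ratio after choline addition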
# Target sequence (Q9GZV3 whole entry, looked up): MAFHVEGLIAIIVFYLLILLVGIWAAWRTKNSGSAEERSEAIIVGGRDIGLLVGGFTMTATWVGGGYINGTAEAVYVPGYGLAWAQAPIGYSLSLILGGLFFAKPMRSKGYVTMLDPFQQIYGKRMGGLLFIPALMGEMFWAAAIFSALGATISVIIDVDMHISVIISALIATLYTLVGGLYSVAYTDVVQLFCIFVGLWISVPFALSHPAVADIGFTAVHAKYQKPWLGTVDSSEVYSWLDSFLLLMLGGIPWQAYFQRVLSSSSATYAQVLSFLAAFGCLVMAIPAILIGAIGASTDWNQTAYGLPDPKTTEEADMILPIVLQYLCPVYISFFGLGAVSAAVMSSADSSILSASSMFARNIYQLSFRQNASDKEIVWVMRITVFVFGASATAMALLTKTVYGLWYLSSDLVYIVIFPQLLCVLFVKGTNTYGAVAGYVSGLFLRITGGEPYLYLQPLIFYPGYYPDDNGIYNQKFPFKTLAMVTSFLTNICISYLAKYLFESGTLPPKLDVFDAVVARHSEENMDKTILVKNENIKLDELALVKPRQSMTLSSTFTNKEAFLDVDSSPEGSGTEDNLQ
# HSF-1 act: HSF-1 activators, primary screen, NIH3T3-HGL cells, MG132 stress, luminescence, single point; NIH3T3-HGL HSF-1 luciferase reporter, 8 h; 100% = twice DMSO control signal; activation, % at 9 µM; actives 1.7% (n = 300,000);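 active means mean replicate activation of at least 50% with a set share of replicates each reaching 50%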;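 further: 0% = median of the neutral control wells and 100% = twice that signal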
# CHT allo act: CHT positive allosteric modulators, primary screen, cell-based, membrane potential dye, choline EC20. High affinity choline transporter 1 (Homo sapiens), Q9GZV3. CHT-expressing cells; active compounds read high; LV-AA mutant CHT in HEK293 cells. B-score at 10 µM. actives 0.49% (n = 310,000). AID 488977, 2010;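 active means initial fluorescence not abnormally high and integrated response B-score, plate-corrected, over 3 SD above library mean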
# Lipid droplet: inhibitors of hepatocyte lipid droplet formation, primary screen, imaging, high-throughput imaging, BODIPY stain | AML12 mouse hepatocytes, oleate lipid droplets | inhibition, % at 6.5 µM | actives 0.4% (n = 240,000);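 active means lipid droplet intensity inhibited by at least 50%, with more than 500 cells counted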
#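 System: AML12 hepatocytes (mouse). Probe or stimulus: oleic acid at 100 µM to induce lipid droplet formation. Times: overnight treatment with compound plus oleate. Detection: Image-based BODIPY and DAPI two-channel analysis. Evaluation: percent inhibition of filter-corrected integrated lipid droplet intensity per well.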
# HSF1 inh: HSF1 inhibitors in luciferase reporter cells, primary screen, cell-based, NIH3T3, luminescence | NIH3T3-HGL HSE-luciferase, MG132-induced, luminescence 8 h; active compounds read low | activity change, negative = inhibition, % at 7.5 µM (by protocol) | actives 0.77% (n = 300,000) | AID 2098, 2009;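 active means more than half of replicate wells show activity change below -50%, luminescence cut by over half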;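 further: luciferase reports HSF-1 transcriptional activity via heat shock element; 0% = median of DMSO wells and -100% = zero luminescence signal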
# Active calls of the source: *; i = inactive; ? = inconclusive; / = no result given.
SMILES,PHOSPHO1 inh,CHT inh,HSF-1 act,CHT allo act,Lipid droplet,HSF1 inh
COc1ccc(-c2cc(C(=O)Nc3ccc(C)c(N)c3)c3ccccc3n2)cc1,-19,i,74*,i,-26,21
CCCCNC(=O)c1sc(=S)n(-c2ccccc2OC)c1N,69*,i,-20,i,/,-2
CC(=O)Nc1ccc2nc(NC(=O)COc3ccc(C)cc3)sc2c1,14,i,36,i,25,13
O=C(Nc1cc(Cl)ccc1Cl)c1ccco1,18,i,1,i,-3,-6
O=C(COc1ccc(Cl)cc1)NCCCNC(=O)c1cnccn1,43,i,-6,i,-4,-6
Oc1ccc(Cl)cc1/C=C/c1ccc2cccc(O)c2n1,30,/,58*,/,-4,29
COc1ccccc1C(=O)Nc1nnc(-c2ccco2)s1,38,i,?,i,2,23
COc1ccc(N/C=C/C(=C(C#N)C#N)N(C)C)cc1,41,i,2,i,13,3
O=C(Nc1ccc(-c2csc(Nc3ccccc3)n2)cc1)c1cccc(C(F)(F)F)c1,4,i,17,i,7,11
O=C(NCCN1CCCC1)C1COc2ccccc2O1 (configuration not stated),15,i,-2,i,/,-5
Cc1cc2c(cc1S(=O)(=O)N1CCN(c3ccccc3)CC1)OCC(=O)N2,23,i,-11,i,13,-4
CCCCNC(=S)N(Cc1ccco1)Cc1cc2cc3c(cc2[nH]c1=O)OCCO3,-15,i,156*,i,-53,132
CCOC(=O)CSc1cc(C)c(C#N)c2nc3ccccc3n12,57,i,58*,i,4,21
Nc1cccc(/C=C/C(=O)O)c1,16,i,-70,i,42,-58*
CC(C)(C)c1nc2ccccc2c2nnc(SCC(=O)NCc3ccco3)n12,-2,i,3,i,/,1
CN(C(=O)c1ccc(OC2CCN(Cc3ccccn3)CC2)cc1)C1CCCCC1,33,i,-64,i,-7,-52*
Cc1nc(NC(=O)CCN2C(=O)C3CC=CCC3C2=O)sc1C (configuration not stated),61*,i,2,i,-2,-4
Cc1ccc(-c2csc(NC(=O)c3cccc([N+](=O)[O-])c3)n2)cc1,11,i,64*,i,/,20
O=C(CSc1ncn(-c2ccccc2)n1)Nc1ccc2c(c1)OCCO2,62*,i,-11,i,/,2
COc1ccc(C2(c3ccc(OC)cc3)NC(=O)N(CC(=O)Nc3ccccc3C(F)(F)F)C2=O)cc1,-21,i,5,i,46,-5
c1ccc2c(c1)OCC(c1csc3ncnc(N4CCOCC4)c13)O2 (configuration not stated),2,i,-66,i,/,-57*
O=C(Nc1nnc(CCc2ccccc2)s1)c1ccccc1,34,i,51*,i,4,17
O=C(CCl)Nc1cn(-c2ccccc2)nc1-c1ccc(F)cc1,4,i,-85,i,-1,-84*
Cc1ccc(NC(=O)c2ccc(Cl)c(S(=O)(=O)NCC3CCCO3)c2)c(O)c1 (configuration not stated),33,i,6,i,-29,-10
O=C(c1ccco1)N1CCn2cccc2C1c1ccccc1 (configuration not stated),48,i,14,i,-23,3
SMILES,PHOSPHO1 inh,CHT inh,HSF-1 act,CHT allo act,Lipid droplet,HSF1 inh
CCOc1cc(C(c2c(C)[nH][nH]c2=O)c2c(C)[nH][nH]c2=O)ccc1OCc1ccc([N+](=O)[O-])cc1,15,i,129*,i,-2,95
COC(=O)C1=C(C)NC2=C(C(=O)CC(C)(C)C2)C1c1cn(Cc2ccc(Br)cc2)nc1-c1ccccc1 (configuration not stated),10,i,74*,i,/,37
COc1cccc(-n2c(SCC(N)=O)nnc2-c2ccco2)c1,4,i,-7,i,-9,-11
Cc1ccc(S(=O)(=O)CCC(=O)OCC(=O)N(C)CC(=O)Nc2ccc(F)cc2)cc1,/,i,-27,i,/,-8
COc1ccc(-c2cc(C(=O)NCCN3CCOCC3)c3cc(C(C)C)ccc3n2)cc1,41,i,6,i,4,-1
N#Cc1ccc(-c2ccc(Cl)cc2)nc1SCC(=O)c1cccc(Cl)c1,76*,i,3,i,-1,-4
COc1ccc(OCCCCn2c(CO)nc3ccccc32)cc1,/,i,-65,i,3,-54*
O=C(O)c1cccc(S(=O)(=O)N2CCC(n3nnc4cc(C(F)(F)F)ccc43)CC2)c1,28,i,79*,i,-2,39
Fc1cccc(CN2CCN(c3nc4nonc4nc3NC3CC3)CC2)c1,56,i,21,i,-11,6
N#CC1=C(N)Oc2cc(N)ccc2C1c1ccc(Cl)cc1 (configuration not stated),-1,i,23,i,1,5
COC(=O)Cn1c(-c2ccc(OC)cc2)c(-c2ccc(OC)cc2)nnc1=O,14,i,-12,i,-22,-3
Cc1ccc(CNC(=O)c2ccc([N+](=O)[O-])o2)cc1,14,i,61*,i,/,6
Cc1ccccc1NC(=O)c1ccc2c(c1)OCCO2,10,i,-73,i,8,-65*
Fc1ccc(-c2nnc3ccc(N4CCc5ccccc5C4)nn23)cc1,-2,i,80*,i,/,64
COc1ccc(OCCNc2c([N+](=O)[O-])c(=O)oc3ccccc23)cc1,37,i,-34,i,3,-16
CC(=O)c1cccc(NC(=O)CN2C(=S)NC(C)(C)CC2C)c1 (configuration not stated),-88,i,-71,i,15,-62*
CCOc1ccc(N(CC)C(=O)Cc2c(C(=O)O)n(C)c3ccccc23)cc1,19,i,-16,i,-2,-11
COc1ccc(C(=O)NC(=S)NCCO)cc1Br,33,i,-74,i,/,-68*
O=C(Nc1cccc([N+](=O)[O-])c1)c1[nH]ncc1Cl,4,i,52*,i,-90,22
